Values after ≈ are worked out from the molar mass of the structure shown.
Columns and labels:
[1] = system: Candida albicans; assay: Antifungal activity against fluconazole susceptible Candida albicans 0072gr in presence of fluconazole by CLSI protocol based broth microdilution method; type: functional
[2] = system: Candida albicans; assay: Antifungal activity against fluconazole susceptible Candida albicans 003gr in presence of fluconazole by CLSI protocol based broth microdilution method; type: functional
[3] = system: Candida albicans; assay: Antifungal activity against fluconazole susceptible Candida albicans 004gr by CLSI protocol based broth microdilution method; type: functional
Method in brief: (§1)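 Clinical isolates and control strain subcultured at least twice on TSA, 37 °C, 48 h. MICs by CLSI M27-A3 broth microdilution; compounds dissolved in DMSO to 2000 μg mL–1 stock. Fluconazole positive control, culture, media and DMSO vehicle controls in each run. Duplicate experiments; MIC in μg mL–1.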

[4] = system: Candida albicans; assay: Inhibition of ABC efflux pumps in fluconazole susceptible Candida albicans 002B1 assessed as reduction in energy-dependent rhodamine 6G efflux in presence of 0.1 M glucose after 25 mins […] relative to control
[5] = system: Candida albicans; assay: Down regulation of ERG11 gene expression in fluconazole resistant Candida albicans A171 at MIC after 2 hrs by qRT PCR analysis relative to control; type: functional
Method in brief: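 Cells exposed 2 h to test agents at MIC. Total RNA isolated, cDNA synthesized, qPCR for ERG11 with ACT1 as endogenous control. Triplicate independent experiments, reported as mean ± standard deviation.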

[6] = system: Candida albicans; assay: Antifungal activity against fluconazole susceptible Candida albicans 004B1 in presence of fluconazole by CLSI protocol based broth microdilution method; type: functional
[7] = system: Candida albicans; assay: Antifungal activity against fluconazole resistant Candida albicans 167-1 by CLSI protocol based broth microdilution method; type: functional
Method in brief: (§2)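 Broth microdilution per CLSI M27-A3 against clinical C. albicans isolates. Strains sub-cultured at least twice on Tryptone Soya Agar, 37 °C, 48 h. Compounds dissolved in DMSO at 2000 μg mL–1 stock. Fluconazole positive control, plus culture, media and vehicle controls. Run in duplicate; MIC in μg mL–1.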

[8] = system: Candida albicans; assay: Inhibition of ergosterol biosynthesis in fluconazole susceptible Candida albicans ATCC 90028 at 0.5 to 1 times MIC relative to control; type: functional
Method in brief: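 ATCC90028 grown in 50 ml TSB with MIC and ½ MIC of compound; untreated and 8 μg mL–1 fluconazole controls. Sterols extracted by alcoholic KOH method and spectrophotometrically scanned; ergosterol % calculated from A281.5 and A230 (E values 290 and 518) with dilution factor, per pellet weight.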

[9] = system: Candida albicans; assay: Inhibition of ABC efflux pumps in fluconazole susceptible Candida albicans 003gr assessed as reduction in energy-dependent rhodamine 6G efflux in presence of 0.1 M glucose after 25 mins […] relative to control
[10] = system: Candida albicans; assay: Antifungal activity against fluconazole resistant Candida albicans 167-1 in presence of fluconazole by CLSI protocol based broth microdilution method; type: functional
Method in brief: (§3)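 Checkerboard-style combination with fluconazole at a 1 : 1 ratio, over concentrations 2–4 fold below each agent's MIC alone, by CLSI broth microdilution. Fractional inhibitory concentration index calculated and interpreted as synergy (<0.5), additive (0.5–1), indifferent or antagonistic.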

[11] = system: Candida albicans; assay: Antifungal activity against Candida albicans ATCC 90028 in presence of fluconazole by CLSI protocol based broth microdilution method; type: functional
[12] = system: Candida albicans; assay: Inhibition of ergosterol biosynthesis in fluconazole resistant Candida albicans A171 at 0.5 to 1 times MIC relative to control; type: functional
Method in brief: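 Total sterols quantified by alcoholic KOH extraction in cells grown in 50 ml TSB with compounds at MIC and ½ MIC; untreated and 8 μg mL–1 fluconazole controls. Spectral scan; ergosterol content from A281.5 and A230 absorbances, dilution factor and pellet weight, correcting for 24(28) DHE.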

[13] = system: Candida albicans; assay: Inhibition of ABC efflux pumps in fluconazole susceptible Candida albicans 0079gr assessed as reduction in energy-dependent rhodamine 6G efflux in presence of 0.1 M glucose after 25 mins by fluorescence assay relative to control
Method in brief: (§4)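 Cells grown in TSB at 37 °C for 8 h, washed, resuspended in glucose-free PBS at 1 × 10^8 cells. De-energized 45 min with 5 mM deoxyglucose plus 5 mM dinitrophenol. […] Washed, sampled 5–25 min, then 0.1 M glucose added. Absorbance 527 nm, R6G from standard curve.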

[14] = system: Candida albicans; assay: Antifungal activity against fluconazole susceptible Candida albicans 0079gr in presence of fluconazole by CLSI protocol based broth microdilution method; type: functional
[15] = system: Candida albicans; assay: Inhibition of ABC efflux pumps in fluconazole susceptible Candida albicans 004gr assessed as reduction in energy-dependent rhodamine 6G efflux in presence of 0.1 M glucose after 25 mins by fluorescence assay relative to control; method in brief: as §4
[16] = system: Candida albicans; assay: Antifungal activity against fluconazole susceptible Candida albicans 003gr by CLSI protocol based broth microdilution method; type: functional; method in brief: as §1
[17] = system: Candida albicans; assay: Inhibition of ABC efflux pumps in fluconazole resistant Candida albicans A171 assessed as reduction in energy-dependent rhodamine 6G efflux in presence of 0.1 M glucose after 25 mins by fluorescence assay relative to control; method in brief: as §4
[18] = system: Candida albicans; assay: Inhibition of ABC efflux pumps in fluconazole susceptible Candida albicans 004B1 assessed as reduction in energy-dependent rhodamine 6G efflux in presence of 0.1 M glucose after 25 mins by fluorescence assay relative to control; method in brief: as §4
[19] = system: Candida albicans; assay: Antifungal activity against Candida albicans ATCC 90028 by CLSI protocol based broth microdilution method; type: functional; method in brief: as §1
[20] = system: Candida albicans; assay: Antifungal activity against fluconazole resistant Candida albicans 167-2 in presence of fluconazole by CLSI protocol based broth microdilution method; type: functional; method in brief: as §3
[21] = system: Candida albicans; assay: Antifungal activity against fluconazole susceptible Candida albicans 004gr in presence of fluconazole by CLSI protocol based broth microdilution method; type: functional
[22] = system: Candida albicans; assay: Antifungal activity against fluconazole resistant Candida albicans A171 in presence of fluconazole by CLSI protocol based broth microdilution method; type: functional; method in brief: as §3
[23] = system: Candida albicans; assay: Antifungal activity against fluconazole susceptible Candida albicans 002B1 in presence of fluconazole by CLSI protocol based broth microdilution method; type: functional
[24] = system: Candida albicans; assay: Antifungal activity against fluconazole susceptible Candida albicans 0079gr by CLSI protocol based broth microdilution method; type: functional; method in brief: as §1
[25] = system: Candida albicans; assay: Antifungal activity against fluconazole resistant Candida albicans A171 by CLSI protocol based broth microdilution method; type: functional; method in brief: as §2
[26] = system: Candida albicans; assay: Antifungal activity against fluconazole susceptible Candida albicans 004B1 by CLSI protocol based broth microdilution method; type: functional; method in brief: as §1
[27] = system: Candida albicans; assay: Antifungal activity against fluconazole susceptible Candida albicans 002B1 by CLSI protocol based broth microdilution method; type: functional; method in brief: as §1
[28] = system: Candida albicans; assay: Down regulation of ERG11 gene expression in fluconazole susceptible Candida albicans ATCC 90028 at MIC after 2 hrs by qRT PCR analysis relative to control; type: functional
Method in brief: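 Cells exposed to compound at MIC for 2 h; total RNA isolated, cDNA synthesised, ERG11 measured by real-time qPCR with ACT1 as endogenous control. Triplicate independent experiments; mean ± standard deviation.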

[29] = system: Candida albicans; assay: Inhibition of ABC efflux pumps in fluconazole susceptible Candida albicans 0072gr assessed as reduction in energy-dependent rhodamine 6G efflux in presence of 0.1 M glucose after 25 mins […] relative to control
[30] = system: Candida albicans; assay: Inhibition of ABC efflux pumps in fluconazole resistant Candida albicans 167-2 assessed as reduction in energy-dependent rhodamine 6G efflux in presence of 0.1 M glucose after 25 mins […] relative to control
[31] = system: Candida albicans; assay: Antifungal activity against fluconazole resistant Candida albicans 167-2 by CLSI protocol based broth microdilution method; type: functional; method in brief: as §2
[32] = system: Candida albicans; assay: Inhibition of ABC efflux pumps in fluconazole resistant Candida albicans 167-1 assessed as reduction in energy-dependent rhodamine 6G efflux in presence of 0.1 M glucose after 25 mins […] relative to control
[33] = system: Candida albicans; assay: Antifungal activity against fluconazole susceptible Candida albicans 0072gr by CLSI protocol based broth microdilution method; type: functional; method in brief: as §1

| SMILES | fractional inhibitory concentration index (FICI) [1] | fractional inhibitory concentration index (FICI) [2] | MIC [3] | inhibition [4] | fractional inhibitory concentration index (FICI) [6] | MIC [7] | inhibition (INH) [8] | inhibition [9] | fractional inhibitory concentration index (FICI) [10] | fractional inhibitory concentration index (FICI) [11] | inhibition (INH) [12] | inhibition [13] | fractional inhibitory concentration index (FICI) [14] | inhibition [15] | MIC [16] | inhibition [17] | inhibition [18] | MIC [19] | fractional inhibitory concentration index (FICI) [20] | fractional inhibitory concentration index (FICI) [21] | other results |
| --- | --- | --- | --- | --- | --- | --- | --- | --- | --- | --- | --- | --- | --- | --- | --- | --- | --- | --- | --- | --- | --- |
| O=C(/C=C/c1ccc(/C=C/C(=O)c2ccccc2)cc1)c1ccccc1 | 0.31 - 1.5 | 0.31 - 1.5 | 2 to 16 µg/mL (≈ 5.91 to 47.3 µM) | < 20% | 0.31 - 1.5 | 16 to 31 µg/mL (≈ 47.3 to 91.6 µM) | 66 - 99% | < 20% | 0.266 - 0.27 | 0.31 - 1.5 | 49 - 94% | < 20% | 0.31 - 1.5 | < 20% | 2 to 16 µg/mL (≈ 5.91 to 47.3 µM) | < 20% | < 20% | 2 to 16 µg/mL (≈ 5.91 to 47.3 µM) | 0.266 - 0.27 | 0.31 - 1.5 | fold change (FC) [5]: 1.25 - 10; fractional inhibitory concentration index (FICI) [22]: 0.266 - 0.27; fractional inhibitory concentration index (FICI) [23]: 0.31 - 1.5; MIC [24]: 2 to 16 µg/mL (≈ 5.91 to 47.3 µM); MIC [25]: 16 to 31 µg/mL (≈ 47.3 to 91.6 µM); MIC [26]: 2 to 16 µg/mL (≈ 5.91 to 47.3 µM); MIC [27]: 2 to 16 µg/mL (≈ 5.91 to 47.3 µM); fold change (FC) [28]: 1.5 - 13; inhibition [29]: < 20%; inhibition [30]: < 20%; MIC [31]: 16 to 31 µg/mL (≈ 47.3 to 91.6 µM); inhibition [32]: < 20%; MIC [33]: 2 to 16 µg/mL (≈ 5.91 to 47.3 µM) |
| NC(=S)N1N=C(c2ccccc2)CC1c1ccccc1 (stereo not given) | 1.97 - 4.28 | 1.97 - 4.28 | 125 to 500 µg/mL (≈ 444 to 1780 µM) | < 20% | 1.97 - 4.28 | 500 µg/mL (≈ 1780 µM) | 66 - 99% | < 20% | 0.75 - 1.5 | 1.97 - 4.28 | 49 - 94% | < 20% | 1.97 - 4.28 | < 20% | 125 to 500 µg/mL (≈ 444 to 1780 µM) | < 20% | < 20% | 125 to 500 µg/mL (≈ 444 to 1780 µM) | 0.75 - 1.5 | 1.97 - 4.28 | fractional inhibitory concentration index (FICI) [22]: 0.75 - 1.5; fractional inhibitory concentration index (FICI) [23]: 1.97 - 4.28; MIC [24]: 125 to 500 µg/mL (≈ 444 to 1780 µM); MIC [25]: 500 µg/mL (≈ 1780 µM); MIC [26]: 125 to 500 µg/mL (≈ 444 to 1780 µM); MIC [27]: 125 to 500 µg/mL (≈ 444 to 1780 µM); inhibition [29]: < 20%; inhibition [30]: < 20%; MIC [31]: 500 µg/mL (≈ 1780 µM); inhibition [32]: < 20%; MIC [33]: 125 to 500 µg/mL (≈ 444 to 1780 µM) |
| O=C(/C=C/c1ccccc1)c1ccccc1 [CHALCONE] | 0.75 - 4.38 | 0.75 - 4.38 | 31 to 62 µg/mL (≈ 149 to 298 µM) | < 20% | 0.75 - 4.38 | 31 to 62 µg/mL (≈ 149 to 298 µM) | 66 - 99% | < 20% | 0.562 - 0.62 | 0.75 - 4.38 | 49 - 94% | < 20% | 0.75 - 4.38 | < 20% | 31 to 62 µg/mL (≈ 149 to 298 µM) | < 20% | < 20% | 31 to 62 µg/mL (≈ 149 to 298 µM) | 0.562 - 0.62 | 0.75 - 4.38 | fractional inhibitory concentration index (FICI) [22]: 0.562 - 0.62; fractional inhibitory concentration index (FICI) [23]: 0.75 - 4.38; MIC [24]: 31 to 62 µg/mL (≈ 149 to 298 µM); MIC [25]: 31 to 62 µg/mL (≈ 149 to 298 µM); MIC [26]: 31 to 62 µg/mL (≈ 149 to 298 µM); MIC [27]: 31 to 62 µg/mL (≈ 149 to 298 µM); inhibition [29]: < 20%; inhibition [30]: < 20%; MIC [31]: 31 to 62 µg/mL (≈ 149 to 298 µM); inhibition [32]: < 20%; MIC [33]: 31 to 62 µg/mL (≈ 149 to 298 µM) |
